# Experimental data collected from several papers.
# Each line is one published result; the experiments were not run side by side.
Compound,system,conditions,measurement,result
CC(C)(O)c1ccccc1-c1ccc2[nH]c(/C=C/c3ccc(C(F)(F)F)cc3)nc2c1,"male human, plasma","oral, 5 mg, single dose, fasted, healthy volunteers",AUC(0-t),971 ng·h/mL
CC(C)(NC(=O)O[C@@H]1CN2CCC1CC2)c1csc(-c2ccc(F)cc2)n1,"female CD-1 mouse, brain","intraperitoneal, 10 mg/kg, single dose",tissue/plasma ratio,0.86
COc1cc(C(=O)NC2CCN(C)CC2)c(F)cc1Nc1ncc(C(F)(F)F)c(Oc2cccc3c2C(=O)N(C)C3)n1,"human, plasma","oral, 10 mg, multiple doses, once daily, steady state, patients",AUC,0.816 µM·h
Cn1c(=O)oc2ccc(-c3ccc(C[C@@H](C#N)NC(=O)[C@@H]4CNCCCO4)cc3)cc21,"male human, plasma","oral, 50 mg, single dose, healthy volunteers",AUC,17.6 µM·h
CC(C)n1cc(C#N)c2cc(-n3cc(C(=O)O)cn3)ccc21,"human, plasma","oral, 200 mg, single dose, fed",AUC(0-t),43700 ng·h/mL
COc1ccc([C@@H]2CN(C(=O)[C@@H](O)CO)C[C@@]2(C)[C@@H](C)O)cc1OC1CN(c2ccc(C)cn2)C1,"human, plasma","oral, 30 mg, single dose, healthy volunteers",AUC(0-inf),6330 ng·h/mL
CCN(CC)C(=O)[C@@]1(c2ccccc2)C[C@H]1CN,"male cynomolgus monkey, plasma","oral, 30 mg/kg",Tmax,4 h
CN(C(=O)n1cnc(-c2ccc[n+]([O-])c2)c1)C1CCCCC1,"male cynomolgus monkey, plasma","oral, 0.3 mg/kg",Tmax,2 h
CCc1nc2c(C)cc(N3CCN(CC(=O)N4CC(O)C4)CC3)cn2c1N(C)c1nc(-c2ccc(F)cc2)c(C#N)s1,"human, plasma","oral, 1000 mg, single dose, fed, healthy volunteers",AUC(0-inf),66000 ng·h/mL
CC(C)(C)c1ccc(O)c(CN(Cc2cc(C(C)(C)C)ccc2O)C2CCC(NC(N)=O)CC2)c1 (centres unmarked),"male C57BL/6 mouse, brain","oral, 10 mg/kg, single dose",tissue/plasma ratio,0.64
O=C(O)C1CCN(c2ncc(-c3ccc4c(c3)OCCCO4)s2)CC1,"male Swiss mouse, brain","oral, 30 mg/kg, single dose",tissue/plasma ratio,0.028
